Measured values from ChEMBL document CHEMBL3853298, “Total synthesis and in vitro bioevaluation of clavaminols A, C, H & deacetyl clavaminol H as potential chemotherapeutic and antibiofilm agents” (Eur J Med Chem, 2016).
≈ marks a conversion by molar mass, not a printed value.

How the values were obtained:
Format in all cases: functional
Candida albicans [1] = assay: Antifungal activity against Candida albicans MTCC 227 after 24 hrs by well diffusion method; conditions: MTCC 227, 24 h
Summary of the method: (§1)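 Candida/Issatchenkia lawns (0.1 mL suspension) on Mueller-Hinton agar; 6.0 mm bored wells receive compound across a 250 to 0.48 per-well dose range, methanol as negative control. Plates kept 24 h at 30 °C. MIC is the lowest concentration producing a visible inhibition zone. Duplicate runs, mean values.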

Candida albicans [2] = assay: Antifungal activity against Candida albicans MTCC 183 after 24 hrs by well diffusion method; conditions: MTCC 183, 24 h; summary of the method: as §1
Candida albicans [3] = assay: Antifungal activity against Candida albicans MTCC 854 after 24 hrs by well diffusion method; conditions: MTCC 854, 24 h; summary of the method: as §1
Candida albicans [4] = assay: Antifungal activity against Candida albicans MTCC 1637 after 24 hrs by well diffusion method; conditions: MTCC 1637, 24 h; summary of the method: as §1
Candida albicans [5] = assay: Antifungal activity against Candida albicans MTCC 3017 after 24 hrs by well diffusion method; conditions: MTCC 3017, 24 h; summary of the method: as §1
Candida albicans [6] = assay: Antifungal activity against Candida albicans MTCC 3018 after 24 hrs by well diffusion method; conditions: MTCC 3018, 24 h; summary of the method: as §1
Candida albicans [7] = assay: Antifungal activity against Candida albicans MTCC 3958 after 24 hrs by well diffusion method; conditions: MTCC 3958, 24 h; summary of the method: as §1
Candida albicans [8] = assay: Antifungal activity against Candida albicans MTCC 4748 after 24 hrs by well diffusion method; conditions: MTCC 4748, 24 h; summary of the method: as §1
Candida albicans [9] = assay: Antifungal activity against Candida albicans MTCC 7315 after 24 hrs by well diffusion method; conditions: MTCC 7315, 24 h; summary of the method: as §1
[10] = Antifungal activity against Candida parapsilosis MTCC 1744 after 24 hrs by well diffusion method; summary of the method: as §1
[Candida] aaseri [11] = Antifungal activity against Candida aaseri MTCC 1962 after 24 hrs by well diffusion method; conditions: Yamadazyma aaseri, MTCC 1962, 24 h; summary of the method: as §1
[12] = Antifungal activity against Candida glabrata MTCC 3019 after 24 hrs by well diffusion method; conditions: Nakaseomyces glabratus; summary of the method: as §1
[13] = Antifungal activity against Candida krusei MTCC 3020 after 24 hrs by well diffusion method; conditions: Pichia kudriavzevii; summary of the method: as §1
Pichia sporocuriosa [14] = assay: Antifungal activity against Issatchenkia hanoiensis MTCC 4755 after 24 hrs by well diffusion method; conditions: MTCC 4755, 24 h; summary of the method: as §1
Candida albicans [15] = assay: Fungicidal activity against Candida albicans MTCC 183 after 24 hrs; conditions: MTCC 183, 24 h
Summary of the method: (§2)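 Candida grown overnight in Mueller Hinton broth. Compound serially diluted in the same broth from 150 to 0 and inoculated to a final 1.5 × 10^8 CFU/mL (0.5 McFarland), then 24 h at 37 °C. Tube contents plated onto Mueller Hinton agar for 24 h at 37 °C. MFC is the lowest concentration killing the yeast. Duplicates.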

Candida albicans [16] = assay: Fungicidal activity against Candida albicans MTCC 227 after 24 hrs; conditions: MTCC 227, 24 h; summary of the method: as §2
Candida albicans [17] = assay: Fungicidal activity against Candida albicans MTCC 854 after 24 hrs; conditions: MTCC 854, 24 h; summary of the method: as §2
Candida albicans [18] = assay: Fungicidal activity against Candida albicans MTCC 1637 after 24 hrs; conditions: MTCC 1637, 24 h; summary of the method: as §2
Candida albicans [19] = assay: Fungicidal activity against Candida albicans MTCC 3017 after 24 hrs; conditions: MTCC 3017, 24 h; summary of the method: as §2
Candida albicans [20] = assay: Fungicidal activity against Candida albicans MTCC 3018 after 24 hrs; conditions: MTCC 3018, 24 h; summary of the method: as §2
Candida albicans [21] = assay: Fungicidal activity against Candida albicans MTCC 3958 after 24 hrs; conditions: MTCC 3958, 24 h; summary of the method: as §2
Candida albicans [22] = assay: Fungicidal activity against Candida albicans MTCC 4748 after 24 hrs; conditions: MTCC 4748, 24 h; summary of the method: as §2
Candida albicans [23] = assay: Fungicidal activity against Candida albicans MTCC 7315 after 24 hrs; conditions: MTCC 7315, 24 h; summary of the method: as §2
Candida parapsilosis = assay: Fungicidal activity against Candida parapsilosis MTCC 1744 after 24 hrs; conditions: Lodderomyces parapsilosis, MTCC 1744, 24 h
Summary of the method: (§3)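 Broth dilution in Mueller Hinton broth with serial compound concentrations from […]. Overnight Candida cultures added to a final 1.5 × 10^8 CFU/mL (0.5 McFarland). Incubated 24 h at 37 °C, then 10 µL of each tube plated on Mueller Hinton agar for 24 h at 37 °C. MFC taken as the lowest concentration that kills the strain. Run in duplicate.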

[Candida] aaseri [24] = Fungicidal activity against Candida aaseri MTCC 1962 after 24 hrs; conditions: Yamadazyma aaseri, MTCC 1962, 24 h; summary of the method: as §2
Nakaseomyces glabratus = assay: Fungicidal activity against Candida glabrata MTCC 3019 after 24 hrs; conditions: MTCC 3019, 24 h; summary of the method: as §2
Pichia kudriavzevii = assay: Fungicidal activity against Candida krusei MTCC 3020 after 24 hrs; conditions: MTCC 3020, 24 h; summary of the method: as §3
Pichia sporocuriosa [25] = assay: Fungicidal activity against Issatchenkia hanoiensis MTCC 4755 after 24 hrs; conditions: MTCC 4755, 24 h; summary of the method: as §3

Clc1ccc(COC(Cn2ccnc2)c2ccc(Cl)cc2Cl)c(Cl)c1 (stereo not drawn) [MICONAZOLE]
MIC (Candida albicans [1]): 7.8 µg/mL (≈ 18.7 µM)
MIC (Candida albicans [2]): 7.8 µg/mL (≈ 18.7 µM)
MIC (Candida albicans [3]): 7.8 µg/mL (≈ 18.7 µM)
MIC (Candida albicans [4]): 7.8 µg/mL (≈ 18.7 µM)
MIC (Candida albicans [5]): 7.8 µg/mL (≈ 18.7 µM)
MIC (Candida albicans [6]): 7.8 µg/mL (≈ 18.7 µM)
MIC (Candida albicans [7]): 7.8 µg/mL (≈ 18.7 µM)
MIC (Candida albicans [8]): 7.8 µg/mL (≈ 18.7 µM)
MIC (Candida albicans [9]): 7.8 µg/mL (≈ 18.7 µM)
MIC [10]: 7.8 µg/mL (≈ 18.7 µM)
MIC ([Candida] aaseri [11]): 7.8 µg/mL (≈ 18.7 µM)
MIC [12]: 7.8 µg/mL (≈ 18.7 µM)
MIC [13]: 7.8 µg/mL (≈ 18.7 µM)
MIC (Pichia sporocuriosa [14]): 7.8 µg/mL (≈ 18.7 µM)
MFC (Candida albicans [15]): 7.8 µg/mL (≈ 18.7 µM)
MFC (Candida albicans [16]): 15.6 µg/mL (≈ 37.5 µM)
MFC (Candida albicans [17]): 15.6 µg/mL (≈ 37.5 µM)
MFC (Candida albicans [18]): 15.6 µg/mL (≈ 37.5 µM)
MFC (Candida albicans [19]): 7.8 µg/mL (≈ 18.7 µM)
MFC (Candida albicans [20]): 7.8 µg/mL (≈ 18.7 µM)
MFC (Candida albicans [21]): 15.6 µg/mL (≈ 37.5 µM)
MFC (Candida albicans [22]): 7.8 µg/mL (≈ 18.7 µM)
MFC (Candida albicans [23]): 7.8 µg/mL (≈ 18.7 µM)
MFC (Candida parapsilosis): 7.8 µg/mL (≈ 18.7 µM)
MFC ([Candida] aaseri [24]): 7.8 µg/mL (≈ 18.7 µM)
MFC (Nakaseomyces glabratus): 15.6 µg/mL (≈ 37.5 µM)
MFC (Pichia kudriavzevii): 7.8 µg/mL (≈ 18.7 µM)
MFC (Pichia sporocuriosa [25]): 7.8 µg/mL (≈ 18.7 µM)
